# Activity calls are given as the source filed them. The rule behind the calls is not given here.
# How the values were obtained:
# Plasmodium falciparum [1] = assay: Antiplasmodial activity against multidrug resistant Plasmodium falciparum K1 infected in human erythrocytes after 48 hrs by [3H]-hypoxanthine incorporation assay; type: functional, organism-based
# Plasmodium falciparum [2] = assay: Antiplasmodial activity against drug sensitive Plasmodium falciparum NF54 infected in human erythrocytes after 48 hrs by [3H]-hypoxanthine incorporation assay; type: functional, organism-based
# Liver microsome [3] = assay: Metabolic stability of the compound in human liver microsomes assessed as compound remaining at 0.1 uM after 30 mins by LC-MS/MS analysis; type: ADME; conditions: 0.5 h
# Liver microsome [4] = assay: Metabolic stability of the compound in rat liver microsomes assessed as compound remaining at 0.1 uM after 30 mins by LC-MS/MS analysis; type: ADME; conditions: 0.5 h
# [5] = Metabolic stability of the compound in mouse liver microsomes assessed as compound remaining at 0.1 uM after 30 mins by LC-MS/MS analysis; type: ADME; conditions: 0.5 h
# Plasmodium berghei [6] = assay: Antiplasmodial activity against Plasmodium berghei ANKA expressing GFP infected in mouse assessed as reduction of parasitemia level at 30 mg/kg, po qd for 4 days; type: functional; parameters: scale not given: the % may be the effect or the level left
# Plasmodium berghei [7] = assay: Antiplasmodial activity against Plasmodium berghei ANKA expressing GFP infected in mouse assessed as means survival days at 30 mg/kg, po qd for 4 days; type: functional
# Plasmodium falciparum [8] = assay: Antiplasmodial activity against Plasmodium falciparum 3D7 infected in po dosed non-myelodepleted NOD-SCID IL2Rgammanull mouse engrafted with human erythrocytes assessed as reduction of parasitemia level administered qd for 4 days; type: functional; conditions: 3D7, po, 96 h
# In short: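 P. falciparum-infected engrafted NSG mice were dosed orally once daily for four consecutive days. Blood parasitemia was monitored, and a 90% effective dose was derived along with the blood exposure at that dose.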
# [9] = Selectivity index, ratio of IC50 for CHO cells to IC50 for multidrug resistant Plasmodium falciparum K1; type: toxicity, cell-based; conditions: hamster, read-out: Ratio IC50
# [10] = Selectivity index, ratio of IC50 for CHO cells to IC50 for Plasmodium falciparum NF54; type: toxicity, cell-based; conditions: hamster, read-out: Ratio IC50
# [11] = Selectivity index, ratio of IC50 for African green monkey VERO cells to IC50 for multidrug resistant Plasmodium falciparum K1; type: toxicity, cell-based; conditions: read-out: Ratio IC50
# [12] = Selectivity index, ratio of IC50 for African green monkey VERO cells to IC50 for Plasmodium falciparum NF54; type: toxicity, cell-based; conditions: read-out: Ratio IC50
# [13] = biological target: Voltage-gated inwardly rectifying potassium channel KCNH2 (Homo sapiens, UniProt Q12809); assay: Inhibition of human ERG potassium channel by ionworks patch-clamp electrophysiology assay
# Plasmodium berghei [14] = assay: Antiplasmodial activity against Plasmodium berghei ANKA expressing GFP infected in mouse assessed as reduction of parasitemia level at 50 mg/kg, po qd for 4 days measured on day 4 post last dose by flow cytometric analysis relative to control; type: functional; parameters: scale not given: the % may be the effect or the level left
# In short: (§1)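 Mice (n = 3) infected with GFP-transfected P. berghei ANKA. Test agents were suspended in HPMC vehicle (0.5% w/v hydroxypropylmethylcellulose, 0.5% v/v benzyl alcohol, 0.4% v/v Tween 80, 0.9% w/v NaCl in water). Dosed orally at 4, 24, 48 and 72 h post-infection. Parasitemia read by flow cytometry on day 4 (96 h), detection limit 0.1%. Activity = control-minus-treated mean % parasitemia, relative to control.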
# Plasmodium berghei [15] = assay: Antiplasmodial activity against Plasmodium berghei ANKA expressing GFP infected in mouse assessed as means survival days at 50 mg/kg, po qd for 4 days; type: functional
# In short: (§2)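 Mice (n = 3) infected with GFP-transfected P. berghei ANKA. Compounds dissolved or suspended in HPMC vehicle (0.5% w/v hydroxypropylmethylcellulose, 0.5% v/v benzyl alcohol, 0.4% v/v Tween 80, 0.9% w/v NaCl in water). Dosed orally 4, 24, 48 and 72 h after infection. Parasitemia read by flow cytometry (detection limit 0.1%). Survival recorded as mean survival time in days.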
# Plasmodium berghei [16] = assay: Antiplasmodial activity against sporozoite stage of Plasmodium berghei expressing luciferase infected in human HepG2-A16-CD81EGFP cells preincubated with cells for 18 hrs followed by protozoal infection measured after 48 hrs by bioluminescence assay; type: functional, organism-based
# In short: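 HepG2 cells were pretreated 18 h with compound, then infected with freshly dissected luciferase-expressing P. berghei sporozoites. After a further 48 h with compound, viability of exoerythrocytic forms and of HepG2 host cells was read by bioluminescence.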
# [17] = Half life in rat at 20 mg/kg, po; type: ADME, organism-based; conditions: in vivo
# [18] = Oral bioavailability in rat at 20 mg/kg; type: ADME, organism-based; conditions: in vivo
# [19] = Half life in rat at 5 mg/kg, iv; type: ADME, organism-based; conditions: in vivo
# [20] = Plasma clearance in rat at 5 mg/kg, iv; type: ADME, organism-based
# [21] = Volume of distribution in rat at 5 mg/kg, iv; type: ADME, organism-based; conditions: in vivo
# Plasmodium berghei [22] = assay: Antiplasmodial activity against Plasmodium berghei ANKA expressing GFP infected in mouse assessed as mouse cured from disease at 50 mg/kg, po qd for 4 days; type: functional, organism-based
# Plasmodium berghei [23] = assay: Antiplasmodial activity against Plasmodium berghei ANKA expressing GFP infected in mouse assessed as reduction of parasitemia level at 10 mg/kg, po qd for 4 days measured on day 4 post last dose by flow cytometric analysis relative to control; type: functional; parameters: scale not given: the % may be the effect or the level left; in short: as §1
# Plasmodium berghei [24] = assay: Antiplasmodial activity against Plasmodium berghei ANKA expressing GFP infected in mouse assessed as means survival days at 10 mg/kg, po qd for 4 days; type: functional; in short: as §2
# Plasmodium berghei [25] = assay: Antiplasmodial activity against Plasmodium berghei ANKA expressing GFP infected in mouse assessed as reduction of parasitemia level at 3 mg/kg, po qd for 4 days measured on day 4 post last dose by flow cytometric analysis relative to control; type: functional; parameters: scale not given: the % may be the effect or the level left; in short: as §1
# Plasmodium berghei [26] = assay: Antiplasmodial activity against Plasmodium berghei ANKA expressing GFP infected in mouse assessed as means survival days at 3 mg/kg, po qd for 4 days; type: functional; in short: as §2
# [27] = Solubility of the compound in 0.01M HCl at pH 2 by Nephelometric analysis; type: physicochemical; conditions: buffer
# [28] = Drug level in mouse blood at 50 mg/kg, po after 1 hr; type: ADME, organism-based; conditions: read-out: Drug uptake
# In short: (§3)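 Snapshot whole-blood levels of parent and its sulfone metabolite at 1, 4 and 24 h after the first 50 mg/kg oral dose. Samples came from the P. berghei-infected efficacy mice, dosed in HPMC suspension vehicle.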
# [29] = Drug level in mouse blood at 50 mg/kg, po after 4 hrs; type: ADME, organism-based; conditions: read-out: Drug uptake; in short: as §3
# Blood = assay: Drug level in mouse blood at 50 mg/kg, po after 24 hrs; type: ADME, organism-based; conditions: in vivo, 24 h, BLD = below limit of detection; in short: as §3
# Chain of Voltage-gated inwardly rectifying potassium channel KCNH2 (Q12809 whole entry): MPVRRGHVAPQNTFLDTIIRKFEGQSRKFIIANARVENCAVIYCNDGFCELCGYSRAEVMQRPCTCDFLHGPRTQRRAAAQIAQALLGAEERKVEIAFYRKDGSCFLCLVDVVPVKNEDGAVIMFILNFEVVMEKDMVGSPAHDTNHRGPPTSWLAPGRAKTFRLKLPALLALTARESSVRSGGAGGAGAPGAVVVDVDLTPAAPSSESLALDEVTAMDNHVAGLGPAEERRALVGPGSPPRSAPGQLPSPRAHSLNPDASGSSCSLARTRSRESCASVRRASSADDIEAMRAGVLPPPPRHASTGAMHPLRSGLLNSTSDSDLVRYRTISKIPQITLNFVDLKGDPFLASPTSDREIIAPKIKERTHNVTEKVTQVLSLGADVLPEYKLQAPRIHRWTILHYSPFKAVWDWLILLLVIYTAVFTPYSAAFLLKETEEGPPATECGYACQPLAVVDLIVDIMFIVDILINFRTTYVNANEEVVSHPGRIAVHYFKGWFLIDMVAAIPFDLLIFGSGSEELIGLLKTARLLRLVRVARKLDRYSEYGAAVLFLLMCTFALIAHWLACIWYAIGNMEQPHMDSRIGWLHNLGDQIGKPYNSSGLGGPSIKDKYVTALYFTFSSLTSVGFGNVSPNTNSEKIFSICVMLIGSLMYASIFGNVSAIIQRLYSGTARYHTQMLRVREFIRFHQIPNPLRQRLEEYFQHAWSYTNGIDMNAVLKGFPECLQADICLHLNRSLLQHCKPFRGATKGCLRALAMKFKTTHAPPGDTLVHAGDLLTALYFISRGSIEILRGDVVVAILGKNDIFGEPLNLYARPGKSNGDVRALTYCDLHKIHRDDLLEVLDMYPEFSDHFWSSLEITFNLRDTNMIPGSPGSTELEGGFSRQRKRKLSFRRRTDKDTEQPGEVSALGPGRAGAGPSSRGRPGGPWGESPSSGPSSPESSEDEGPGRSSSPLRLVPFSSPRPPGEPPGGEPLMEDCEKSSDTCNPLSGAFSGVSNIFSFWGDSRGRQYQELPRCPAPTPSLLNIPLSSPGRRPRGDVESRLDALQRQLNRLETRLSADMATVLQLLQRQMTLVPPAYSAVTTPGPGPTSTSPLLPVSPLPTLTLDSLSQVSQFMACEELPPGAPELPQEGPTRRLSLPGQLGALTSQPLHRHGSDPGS
compound,measurement,setting,value
CS(=O)(=O)c1ccc(-c2cnn3ccc(-c4cccc(C(F)(F)F)c4)nc23)cc1,IC50,Plasmodium falciparum [1],43 nM
same,IC50,Plasmodium falciparum [2],48 nM
same,Stability,Liver microsome [3],Stable
same,Stability,Liver microsome [4],Stable
same,Stability,[5],Stable
"O[C@@H](c1cc(C(F)(F)F)nc2c(C(F)(F)F)cccc12)[C@H]1CCCCN1 (relative stereo) [(S,R)-MEFLOQUINE]",Activity,Plasmodium berghei [6],99.9%
same,MSD,Plasmodium berghei [7],29 days
same,ED90,Plasmodium falciparum [8],7.7 mg/kg
C[C@H]1[C@H](OC(=O)CCC(=O)O)O[C@@H]2O[C@@]3(C)CC[C@H]4[C@H](C)CC[C@@H]1[C@@]24OO3 [ARTESUNATE],IC50,Plasmodium falciparum [1],4 nM
same,IC50,Plasmodium falciparum [2],3 nM
same,Activity,Plasmodium berghei [6],99%
same,MSD,Plasmodium berghei [7],10 days
same,ED90,Plasmodium falciparum [8],11.1 mg/kg
CS(=O)(=O)c1ccc(-c2nnc3ccc(-c4cccc(S(C)(=O)=O)c4)nn23)cc1,IC50,Plasmodium falciparum [2],> 2340 nM
CS(=O)(=O)c1ccc(-c2cnc3ccc(-c4cccc(S(C)(=O)=O)c4)nn23)cc1,selectivity ratio,[9],> 1000
same,selectivity ratio,[10],> 1000
same,selectivity ratio,[11],> 1000
same,selectivity ratio,[12],> 1000
same,Stability,Liver microsome [3],Stable
same,Stability,Liver microsome [4],Stable
same,Stability,[5],Stable
same,IC50,[13],900 nM
same,Activity,Plasmodium berghei [14],99.8%
same,MSD,Plasmodium berghei [15],7 days
same,IC50,Plasmodium berghei [16],4.1 nM
CS(=O)(=O)c1ccc(-c2cnc3ccc(-c4cccc(S(=O)(=O)C5CC5)c4)cn23)cc1,IC50,Plasmodium falciparum [1],38 nM
same,IC50,Plasmodium falciparum [2],46 nM
same,selectivity ratio,[9],700
same,selectivity ratio,[10],700
same,selectivity ratio,[11],700
same,selectivity ratio,[12],700
same,Stability,Liver microsome [3],Stable
same,Stability,Liver microsome [4],Stable
same,Stability,[5],Stable
same,Activity,Plasmodium berghei [14],99.5%
same,MSD,Plasmodium berghei [15],10 days
same,half-life,[17],3.9 h
same,bioavailability,[18],51%
same,half-life,[19],3 h
same,clearance,[20],8.7 mL/min/kg
same,Vd,[21],2.3 L/kg
CS(=O)(=O)c1ccc(-c2cnn3ccc(-c4cccc(C(F)(F)F)c4)cc23)cc1,IC50,Plasmodium falciparum [2],98 nM
same,Stability,Liver microsome [3],Stable
same,Stability,Liver microsome [4],Stable
same,Stability,[5],Stable
C[S+]([O-])c1ccc(-c2cnc3ccc(-c4cccc(S(=O)(=O)C5CC5)c4)nn23)cc1 (stereo not given),Stability,Liver microsome [3],Stable
same,Stability,Liver microsome [4],Stable
same,Stability,[5],Stable
same,Activity,Plasmodium berghei [14],99.8%
same,MSD,Plasmodium berghei [15],>30 days
same,Activity,Plasmodium berghei [22],Active
same,Activity,Plasmodium berghei [23],99.6%
same,MSD,Plasmodium berghei [24],8 days
same,Activity,Plasmodium berghei [25],98%
same,MSD,Plasmodium berghei [26],7 days
CS(=O)(=O)c1ccc(-c2cnc3ccc(-c4cccc(S(=O)(=O)C5CC5)c4)nn23)cc1,Stability,Liver microsome [3],Stable
same,Stability,Liver microsome [4],Stable
same,Stability,[5],Stable
CCc1nc(N)nc(N)c1-c1ccc(Cl)cc1 [PYRIMETHAMINE],ED90,Plasmodium falciparum [8],0.9 mg/kg
CS(=O)(=O)c1ccc(-c2cnc3ccc(-c4cccc(S(C)(=O)=O)c4)cn23)cc1,IC50,Plasmodium falciparum [1],113 nM
same,IC50,Plasmodium falciparum [2],150 nM
same,Stability,Liver microsome [3],Stable
same,Stability,Liver microsome [4],Stable
same,Stability,[5],Stable
same,IC50,[13],4800 nM
CS(=O)(=O)c1ccc(-c2cnc3cnc(-c4cccc(S(C)(=O)=O)c4)cn23)cc1,IC50,Plasmodium falciparum [2],877 nM
same,Stability,Liver microsome [3],Stable
same,Stability,Liver microsome [4],Stable
same,Stability,[5],Stable
same,solubility,[27],soluble
CS(=O)(=O)c1ccc(-c2cnn3c2NC(c2cccc(C(F)(F)F)c2)CC3)cc1 (stereo not given),IC50,Plasmodium falciparum [2],< 100 nM
CS(=O)(=O)c1ccc(-c2nnc3ccc(-c4cccc(S(C)(=O)=O)c4)cn23)cc1,IC50,Plasmodium falciparum [1],> 1000 nM
same,IC50,Plasmodium falciparum [2],> 1000 nM
CS(=O)(=O)c1ccc(-c2cnc3ncc(-c4cccc(S(C)(=O)=O)c4)cn23)cc1,IC50,Plasmodium falciparum [1],> 1000 nM
same,IC50,Plasmodium falciparum [2],> 1000 nM
CCN(CC)CCCC(C)Nc1ccnc2cc(Cl)ccc12 (stereo not given) [CHLOROQUINE],ED90,Plasmodium falciparum [8],4.3 mg/kg
CS(=O)(=O)c1ccc(-c2cnn3c2NC(c2cccc(S(=O)(=O)C4CC4)c2)CC3)cc1 (stereo not given),IC50,Plasmodium falciparum [1],46 nM
same,IC50,Plasmodium falciparum [2],44 nM
same,selectivity ratio,[9],> 1000
same,selectivity ratio,[10],> 1000
same,selectivity ratio,[11],> 1000
same,selectivity ratio,[12],> 1000
same,Stability,Liver microsome [3],Stable
same,Stability,Liver microsome [4],Stable
same,Stability,[5],Stable
same,solubility,[27],soluble
same,Activity,Plasmodium berghei [14],78%
same,MSD,Plasmodium berghei [15],7 days
same,concentration at 1 h,[28],456 nM
same,concentration at 4 h,[29],177 nM
same,Drug uptake,Blood,BLD
CS(=O)(=O)c1ccc(-c2cnc3ccc(-c4cccc(C(F)(F)F)c4)nn23)cc1,IC50,Plasmodium falciparum [1],46 nM
same,IC50,Plasmodium falciparum [2],60 nM
same,Stability,Liver microsome [3],Stable
same,Stability,Liver microsome [4],Stable
same,Stability,[5],Stable
same,Activity,Plasmodium berghei [14],99.8%
same,MSD,Plasmodium berghei [15],>30 days
same,Activity,Plasmodium berghei [22],Active
same,Activity,Plasmodium berghei [23],70%
same,MSD,Plasmodium berghei [24],7 days
same,Activity,Plasmodium berghei [25],<40%
same,MSD,Plasmodium berghei [26],4 days
CS(=O)(=O)c1ccc(-c2cnn3ccc(-c4cccc(S(C)(=O)=O)c4)nc23)cc1,IC50,Plasmodium falciparum [1],2.2 nM
same,IC50,Plasmodium falciparum [2],2.6 nM
same,Stability,Liver microsome [3],Stable
same,Stability,Liver microsome [4],Stable
same,Stability,[5],Stable
CS(=O)(=O)c1ccc(-c2nnc3ccc(-c4cccc(C(F)(F)F)c4)cn23)cc1,IC50,Plasmodium falciparum [1],> 1000 nM
same,IC50,Plasmodium falciparum [2],> 1000 nM

# From ChEMBL document CHEMBL3627607, “A Novel Pyrazolopyridine with in Vivo Activity in Plasmodium berghei- and Plasmodium falciparum-Infected Mouse Models from Structure-Activity Relationship Studies around the Core of Recently Identified Antimalarial Imidazopyridazines” (J Med Chem, 2015)
